Source: PubChem (several laboratories)
Wee1 stabilizer = human Wee1 degradation inhibition, primary screen. P30291. HeLa Luc-Wee1K328M stability, luciferase luminescence; 100% = proteasome inhibitor MG132 effect. reporter increase, % at 5 µM. hit rate 1.2% among 220,000. AID 1321;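 active = activation above the mean of all tested compounds plus 3 SD, set per screening run, cut at about 8.8% in these data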;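 also: cells exposed to compound for 20 h before luminescence read; 0% = DMSO alone and 100% = MG132 at 30 µM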
Mdm2 ligase inh = inhibitors of human Mdm2 E3 ubiquitin ligase. Q00987. cell-based MDM2 ubiquitination luciferase reporter, 2 h; 0 = plate control, 100 = twice control, blank-subtracted. signal enhancement, % at 5 µM. hit rate 0.11% among 210,000. AID 1230;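 active = signal enhancement of 30% or more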;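 also: luminescence tracks abundance of the self-degrading MDM2-luciferase fusion protein; higher signal means inhibition of MDM2 E3 ligase activity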
Target sequence (Q00987 whole entry, looked up, the tested form may be a part): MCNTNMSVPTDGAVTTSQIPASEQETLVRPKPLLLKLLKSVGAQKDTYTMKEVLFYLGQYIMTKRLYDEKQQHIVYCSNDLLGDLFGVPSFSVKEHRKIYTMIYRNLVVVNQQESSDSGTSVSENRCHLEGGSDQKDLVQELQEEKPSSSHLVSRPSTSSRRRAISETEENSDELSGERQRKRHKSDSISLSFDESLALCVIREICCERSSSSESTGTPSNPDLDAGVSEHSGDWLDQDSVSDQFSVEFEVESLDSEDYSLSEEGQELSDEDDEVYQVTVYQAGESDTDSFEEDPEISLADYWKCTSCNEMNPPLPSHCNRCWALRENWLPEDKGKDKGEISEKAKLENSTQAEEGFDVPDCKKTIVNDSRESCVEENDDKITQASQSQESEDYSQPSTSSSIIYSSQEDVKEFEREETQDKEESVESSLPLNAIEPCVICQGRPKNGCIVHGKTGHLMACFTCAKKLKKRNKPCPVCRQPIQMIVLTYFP
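Assay system: mammalian cells stably expressing self-ubiquitinating, self-degrading MDM2 E3–luciferase fusion. Quantity: 2000 cells in each well. Medium: DMEM culture medium. Compound dosing: single-point 5 µM. Timing: cell settling 4 h, compound treatment 2 h, both 37 °C. Technique: luciferase luminescence. Read-out basis: percent signal gain over controls, blank-subtracted. Benchmarks: plate controls and plate blanks.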
Pf gametocyte = kills late stage P. falciparum gametocytes. P. falciparum stage V gametocytes, ATP luminescence, 24 h. inhibition, % at 10.9 µM. hit rate 0.065% among 150,000. AID 743093;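 active = inhibition above the mean plus 3 SD of compounds within the control limits, set per campaign, cut at about 38% in these data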;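 also: 0% = DMSO wells and 100% = medium only without gametocytes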
Hsp70 activator = Hsp70 transcriptional activation, primary screen | HeLa Hsp70 promoter luciferase reporter, luminescence; scaled: vehicle 0, proteasome-inhibitor control 100% | activation, % at 10 µM | hit rate 0.04% among 200,000 | AID 1203;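 active = activation above the mean across all tested compounds plus 3 SD, cutoff set per campaign, cut at about 5.5% in these data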;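 also: 100% = MG132 at 30 µM as the positive control and 0% = DMSO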
Wee1 stab conf = confirmation of human Wee1 degradation inhibitors. shares compounds with Wee1 stabilizer. AID 1410. activation, % at 5 µM. HeLa Luc-Wee1K328M degradation, luminescence; vehicle 0%, proteasome-blocked wells 100%. hit rate 4% among 1,100; in the data active = activation above about 8.9%
* = called active by the depositor; . = no result shown. The list is not random: actives were taken first. Their share in the collection is about 1.3%.

SMILES	Wee1 stabilizer	Mdm2 ligase inh	Pf gametocyte	Hsp70 activator	Wee1 stab conf
O=C1CC(N2CCN(c3ccccc3)CC2)C(=O)N1c1ccc(Cl)cc1 (centres undefined)	.	.	10	.	.
O=[N+]([O-])c1ccccc1CSc1nc2ccccc2o1	44*	-1	1	0	-1
CC(C)(C)NC(=O)C(c1ccc(F)cc1)N(Cc1cccs1)C(=O)c1ccc(CN2CCOCC2)o1 (centres undefined)	11*	-8	1	0	2
COc1ccc(/C=C/C(=O)O/N=C(\N)c2ccccc2)cc1OC	17*	-6	0	0	0
COc1cc(NC(=O)Cn2ccsc2=N)cc(OC)c1	13*	-1	-2	.	-1
O=C(O)C1=C[C@@H](c2csc3ccccc23)C[C@@H](OCCCCO)O1	1	.	-2	0	.
COc1ccc(-c2nc3ccccc3[nH]2)cc1	-1	-8	12	0	.
COc1ccc(N2CCC(CNC(=S)Nc3cccc(C)c3)C2)cc1 (centres undefined)	11*	-8	.	0	0
Cc1nn(-c2ccccc2)c2c1C(c1ccccc1)C(C#N)=C(N)O2 (centres undefined)	-2	-20	14	0	.
COc1cc(/C=C2\SC(=Nc3ccc(Cl)c(C(=O)O)c3)NC2=O)c(Br)c(Br)c1O	.	.	-11	.	.
CN(C)/C=C(\C#N)C(N)=C(C#N)C#N	1	-13	-5	0	.
Cc1ccc(CSc2sc(C(=O)c3ccccc3)c(N)c2C#N)cc1	-2	-19	0	0	.
Cc1[nH]c2ccccc2c(=O)c1CN1CCCCC1	0	-10	-17	0	.
CCCCOC(=O)c1ccccc1N1C(=O)C2C3CCC(C3)C2C1=O (centres undefined)	12*	8	-35	0	-2
COC(=O)[C@@H](NC(=O)N1CCN(c2cccc(C(F)(F)F)c2)CC1)C(C)C	1	-6	.	0	.
C/C(=N\N=c1/sc2ccccc2n1C)c1ccccn1	3	3	.	0	.
Cc1ccn2c(c1)nc(=S)n2C(=O)c1ccccc1	14*	-27	.	0	2
COC(=O)c1cc2ccccc2oc1=O	2	-6	.	0	.
COCCn1c(SCC(=O)Nc2ccc(F)cc2)nc2c(oc3ccccc32)c1=O	11*	-9	-19	0	-2
CCOC(=O)C1=C(O)C(=O)N(Cc2ccc(C(C)(C)C)cc2)CC1	14*	-16	14	0	1
O=C(CC1C(=O)N(c2ccccc2)C(=S)N1c1ccccc1)c1ccc(Br)cc1 (centres undefined)	67*	.	.	0	1
O=C(c1ccc(Br)o1)N1CCN(c2ccc3nnc(-c4ccccc4)n3n2)CC1	14*	-8	.	0	5
CCOC(=O)c1c(-c2ccccc2)oc2ccc(OC(C)=O)cc12	13*	-14	3	0	-4
O=Cc1ccc(Oc2cnccn2)cc1	4	-22	14	0	.
NS(=O)(=O)c1ccc(NC(=S)NC(=O)c2cccs2)cc1	19*	-7	-11	.	3
SMILES	Wee1 stabilizer	Mdm2 ligase inh	Pf gametocyte	Hsp70 activator	Wee1 stab conf
COc1cc(SC)ccc1C(=O)Nc1ccc2c(c1)OCO2	13*	-40	13	0	3
CC(C)CNS(=O)(=O)c1ccc(CCC(=O)NCc2ccncc2)cc1	6	-16	8	0	.
CCOC(=O)c1nn(-c2ccc(Br)cc2)cc1C(=O)c1cccc2ccccc12	1	1	10	0	.
NC(=S)N=Nc1c(O)[nH]c2ccc(F)cc12	0	-13	-10	0	.
CCOC(=O)[C@H]1NN=C(C(=O)OC)[C@@H]1c1ccccc1	-1	11	22	0	.
O=C(N/N=C/c1ccco1)c1cc(=O)[nH]c2ccccc12	28*	3	7	0	0
CC(=O)NC1=NN(C(C)=O)C(c2cccc([N+](=O)[O-])c2)S1 (centres undefined)	-1	4	-10	0	.
COCc1ccccc1C1=CC(=O)C[C@H](c2ccc(OC)cc2)C1	.	.	-8	.	.
COc1cc2cc(CCCOC(=O)c3ccco3)oc(=O)c2cc1OC	.	.	-3	.	.
O=C(NCCN1CCN(c2ccc([N+](=O)[O-])cc2)CC1)NCc1ccccc1	.	.	1	.	.
COc1ccc(O)c(C(=O)c2cnc3c(c2)CN(C)C(=O)N3)c1	2	-4	-17	0	.
CCOc1ccccc1N(C(=O)Nc1ccc(Cl)cc1)C1=NCCS1	4	-20	.	0	.
COc1cc(OC)c(NC(=O)/C=C/C(=O)O)cc1Cl	12*	-26	10	.	0
NC(=O)C1=C[C@H](c2csc3ccccc23)C[C@H](OCCCCO)O1	11*	.	3	0	0
CN(C)/C=C/C(=O)c1cnc(-c2ccc(Cl)cc2)s1	2	-17	-36	0	.
Cc1cccc(C(=O)NCC(=O)OCC(=O)N2CCc3ccccc32)c1	13*	-10	25	0	0
COc1ccccc1NC(=O)CNC(=O)c1ccc(F)cc1	11*	-7	.	0	1
O=C(Cn1cnc2ccccc2c1=O)Nc1ccc2c(c1)OCCO2	11*	-6	25	0	6
O=C(c1ccc(F)cc1)n1ccc(-c2cnc(-c3ccccc3)s2)n1	15*	-46	11	0	3
CC(=O)c1cccc(N(C(=O)CNC(=O)c2ccco2)C(C(=O)NCc2ccco2)c2ccccc2)c1 (centres undefined)	19*	10	-11	0	-3
CC1=NN(C(C#N)c2cccc([N+](=O)[O-])c2)C(C)(C)C1 (centres undefined)	0	-3	.	0	.
Cc1ccc2nc(-c3ccc(NC(=S)NC4CC(C)(C)NC(C)(C)C4)cc3)sc2c1	20*	-11	8	0	3
COC(=O)C(Cc1c[nH]c2ccccc12)NC(C)=O (centres undefined)	11*	.	13	1	-2
CNc1nc(-c2ccc3c(c2)CCN3S(=O)(=O)c2ccccc2)c(C)s1	2	17	.	0	.
COc1ccccc1/C=C/C(=O)Nc1ccc2c(c1)CCC2	11*	-15	-5	0	6
O=C(COC(=O)c1cc(=O)c2ccccc2o1)NC1CCCCC1	17*	-93	-12	0	3
CN(C)C(CNc1ncnc2sc3c(c12)CCCCC3)c1ccco1 (centres undefined)	34*	7	6	0	5
